Assay results collected from several papers.
Compare with care: the assays were run in different laboratories.
Target: Vascular endothelial growth factor receptor 2 (KDR, Homo sapiens, UniProt P35968)

Nc1cnc(N2CCc3cc(S(=O)(=O)Nc4c(F)cc(Cl)cc4F)cc(N4CCCC4=O)c32)nc1 — remaining binding (cell-free assay, competition with immobilised ligand; 1 µM): 81%
O=C(Nc1c[nH]nc1C(=O)NC1CCNCC1)c1cc(F)cc(F)c1 — remaining binding (binding, competition with immobilised ligand; 1 µM): 93%
C=CC(=O)N1CCC(C(=O)NCC(=O)N2CCN(c3nc(-c4cnc(N)nc4C(F)F)nc(N4CCOCC4)n3)CC2)CC1 — remaining binding (binding, competition with immobilised ligand; 1 µM): 81%
N#Cc1ccccc1CSc1nnc2c(n1)[nH]c1ccccc12 — remaining binding (binding, competition with immobilised ligand; 10 µM): 95%
C[C@@H](c1ccc(-n2cnc3c(N)ncnc32)cc1)N1CCc2nn(C)c(Cc3ccccc3)c2C1=O — remaining binding (binding, competition with immobilised ligand; 0.1 µM): 69%
c1cnn2ncc(-c3ccnc(N4CCC45COC5)n3)c2c1 — remaining binding (binding; 1 µM): 67%
O=C(NCCCN1CCOCC1)c1ccc(Nc2ncc(Cl)c(-c3ccc(Cl)s3)n2)cc1 — remaining binding (binding, competition with immobilised ligand; 1 µM): 13%
O=C(NCCCC1CCCCC1)c1ccc(CNC(=O)c2cnn(-c3ccccc3)c2C(F)(F)F)cc1 — remaining binding (cell-free assay, competition with immobilised ligand; 0.1 µM): 97%
O=C(NCCCN1CCOCC1)c1ccc(Nc2nccc(-c3cc4ccccc4s3)n2)cc1 — remaining binding (binding, competition with immobilised ligand; 1 µM): 72%
COc1cnc(Nc2cccc(S(N)(=O)=O)c2)nc1N1CCN(c2ccccc2)CC1 — remaining binding (binding, competition with immobilised ligand; 1 µM): 83%
O=C(NCc1ncc(C(F)(F)F)cc1Cl)c1ccc2c(c1)C1(CCS(=O)(=O)CC1)[C@H](C1CC1)N2S(=O)(=O)c1ccc(F)cc1 — remaining binding (cell-free assay, competition with immobilised ligand; 1 µM): 83%
FC(F)(F)Oc1cccc(-c2cnc3ccc(-c4ccncc4)nn23)c1 — remaining binding (cell-free assay, competition with immobilised ligand; 5 µM): 18%
CN(C)C(=O)Cn1cc(-c2nc(C3(c4ccc(-c5cnc(N)nc5)cc4)CC3)no2)cn1 — remaining binding (cell-free assay, competition with immobilised ligand; 1 µM): 70%
C[C@@H]1CN(c2ccc3ncc(-c4ccc5[nH]nc(C6CC6)c5c4)n3n2)C[C@H](C)O1 — remaining binding (binding, competition with immobilised ligand; 50 nM): 86%
N[C@@H]1CCN(c2nccc(-c3cnn4ncccc34)n2)C1 — remaining binding (binding; 1 µM): 100%
CO[C@@H](C)c1c(Nc2ccc([C@@H](N(C)C(=O)C3CCS(=O)(=O)CC3)C(F)(F)F)cc2)cnc2cc(Cl)nn12 — remaining binding (cell-free assay, competition with immobilised ligand; 1 µM): 95%
Cc1cnn2ncc(-c3ccnc(N(C)C)n3)c2c1 — remaining binding (binding; 1 µM): 96%
O=C(c1ccc(Nc2ncc(Cl)c(-c3ccc(Cl)s3)n2)cc1)N1CCC(N2CCCC2)CC1 — remaining binding (binding, competition with immobilised ligand; 1 µM): 2.2%
CN(c1nccc(-c2cnn3ncccc23)n1)C1CC1 — remaining binding (binding; 1 µM): 100%
N#CC1(c2ccccn2)CCN(Cc2cc(C(=O)N3CCCC3)c(=O)n3ccccc23)CC1 — remaining binding (cell-free assay, competition with immobilised ligand; 1 µM): 92%
CCN1CCN(Cc2ccc(C(=O)Nc3ccc(C)c(Oc4ccc5c(c4)CC(=O)N5)c3)cc2C(F)(F)F)CC1 — remaining binding (binding, competition with immobilised ligand; 1 µM): 100%
CCCOc1ccc([C@@H]2[C@@H](C(=O)O)[C@H](c3ccc4c(c3)OCO4)CN2CC(=O)Nc2c(CC)cccc2CC)cc1 — remaining binding (cell-free assay, competition with immobilised ligand; 1 µM): 72%
C[C@H]1CCN(c2nccc(-c3cnn4ncccc34)n2)C1 — remaining binding (binding; 1 µM): 92%
COc1ccc2c(O[C@@H]3C[C@H]4C(=O)N[C@]5(C(=O)O)CC5/C=C\CCCCC[C@H](NC(=O)OC5CCCC5)C(=O)N4C3)cc(-c3csc(NC(=O)C(C)C)n3)nc2c1C (stereo partly shown) — remaining binding (cell-free assay, competition with immobilised ligand; 1 µM): 83%
CN(CCCC(F)(F)F)c1nccc(-c2cnn3ncccc23)n1 — remaining binding (binding; 1 µM): 100%
